In ChEMBL document CHEMBL1139833, “Synthesis and metabotropic glutamate receptor activity of S-oxidized variants of (-)-4-amino-2-thiabicyclo-[3.1.0]hexane-4,6-dicarboxylate: identification of potent, selective, and orally bioavailable agonists for mGlu2/3 receptors” (J Med Chem, 2007):
Active and inactive are the calls of the source. The rule behind the calls is not given here.

What was measured:
[1] = target: Metabotropic glutamate receptor 5 (Homo sapiens) (UniProt P41594); assay: Agonist activity at human mGluR5a assessed as effect on cAMP production in RGT cells upto 100 uM; format: functional, cell-based
In short: (§1)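 Compounds were tested at concentrations up to 100 µM for agonist or antagonist effects. Assays used RGT cells, which are AV12-664 cells coexpressing GLAST and recombinant human mGlu1a, mGlu5a, mGlu4a or mGlu7a.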

[2] = target: Metabotropic glutamate receptor 1 (Homo sapiens) (UniProt Q13255); assay: Antagonist activity against human mGluR1a assessed as effect on cAMP production in RGT cells upto 100 uM; format: functional, cell-based; in short: as §1
[3] = target: Metabotropic glutamate receptor 4 (Homo sapiens) (UniProt Q14833); assay: Antagonist activity against human mGluR4a assessed as effect on cAMP production in RGT cells upto 100 uM; format: functional, cell-based; in short: as §1
Metabotropic glutamate receptor 4 (Homo sapiens), sequence (Q14833 whole entry): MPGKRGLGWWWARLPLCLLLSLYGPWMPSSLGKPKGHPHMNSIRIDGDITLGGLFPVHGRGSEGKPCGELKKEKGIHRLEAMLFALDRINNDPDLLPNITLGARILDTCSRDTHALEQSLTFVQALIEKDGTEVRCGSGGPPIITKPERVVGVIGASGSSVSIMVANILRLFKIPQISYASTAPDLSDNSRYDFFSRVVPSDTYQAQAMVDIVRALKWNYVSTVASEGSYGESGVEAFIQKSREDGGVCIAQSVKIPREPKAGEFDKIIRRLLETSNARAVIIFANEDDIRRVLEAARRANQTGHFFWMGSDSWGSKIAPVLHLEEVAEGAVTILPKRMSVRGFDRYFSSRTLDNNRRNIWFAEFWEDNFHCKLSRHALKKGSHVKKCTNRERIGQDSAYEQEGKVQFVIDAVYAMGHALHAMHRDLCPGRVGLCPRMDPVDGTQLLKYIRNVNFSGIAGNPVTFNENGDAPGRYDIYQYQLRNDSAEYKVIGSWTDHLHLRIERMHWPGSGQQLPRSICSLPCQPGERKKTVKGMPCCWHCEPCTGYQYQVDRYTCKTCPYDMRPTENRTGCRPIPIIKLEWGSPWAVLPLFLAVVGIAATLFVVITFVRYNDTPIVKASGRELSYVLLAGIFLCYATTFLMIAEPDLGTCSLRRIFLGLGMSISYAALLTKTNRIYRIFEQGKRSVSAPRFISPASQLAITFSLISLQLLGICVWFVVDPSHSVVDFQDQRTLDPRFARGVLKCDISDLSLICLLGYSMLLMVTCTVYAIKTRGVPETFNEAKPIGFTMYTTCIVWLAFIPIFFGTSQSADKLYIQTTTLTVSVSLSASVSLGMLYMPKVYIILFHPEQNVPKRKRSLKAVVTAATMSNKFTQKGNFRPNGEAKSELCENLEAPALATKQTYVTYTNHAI

[4] = target: Metabotropic glutamate receptor 1 (Homo sapiens) (UniProt Q13255); assay: Agonist activity at human mGluR1a assessed as effect on cAMP production in RGT cells upto 100 uM; format: functional, cell-based; in short: as §1
[5] = target: Metabotropic glutamate receptor 5 (Homo sapiens) (UniProt P41594); assay: Antagonist activity against human mGluR5a assessed as effect on cAMP production in RGT cells upto 100 uM; format: functional, cell-based; in short: as §1
[6] = target: Metabotropic glutamate receptor 4 (Homo sapiens) (UniProt Q14833); assay: Agonist activity at human mGluR4a assessed as effect on cAMP production in RGT cells upto 100 uM; format: functional, cell-based; in short: as §1
[7] = target: Metabotropic glutamate receptor 7 (Homo sapiens) (UniProt Q14831); assay: Agonist activity at human mGluR7a assessed as effect on cAMP production in RGT cells upto 100 uM; format: functional, cell-based; in short: as §1
Metabotropic glutamate receptor 7 (Homo sapiens), sequence (Q14831 whole entry): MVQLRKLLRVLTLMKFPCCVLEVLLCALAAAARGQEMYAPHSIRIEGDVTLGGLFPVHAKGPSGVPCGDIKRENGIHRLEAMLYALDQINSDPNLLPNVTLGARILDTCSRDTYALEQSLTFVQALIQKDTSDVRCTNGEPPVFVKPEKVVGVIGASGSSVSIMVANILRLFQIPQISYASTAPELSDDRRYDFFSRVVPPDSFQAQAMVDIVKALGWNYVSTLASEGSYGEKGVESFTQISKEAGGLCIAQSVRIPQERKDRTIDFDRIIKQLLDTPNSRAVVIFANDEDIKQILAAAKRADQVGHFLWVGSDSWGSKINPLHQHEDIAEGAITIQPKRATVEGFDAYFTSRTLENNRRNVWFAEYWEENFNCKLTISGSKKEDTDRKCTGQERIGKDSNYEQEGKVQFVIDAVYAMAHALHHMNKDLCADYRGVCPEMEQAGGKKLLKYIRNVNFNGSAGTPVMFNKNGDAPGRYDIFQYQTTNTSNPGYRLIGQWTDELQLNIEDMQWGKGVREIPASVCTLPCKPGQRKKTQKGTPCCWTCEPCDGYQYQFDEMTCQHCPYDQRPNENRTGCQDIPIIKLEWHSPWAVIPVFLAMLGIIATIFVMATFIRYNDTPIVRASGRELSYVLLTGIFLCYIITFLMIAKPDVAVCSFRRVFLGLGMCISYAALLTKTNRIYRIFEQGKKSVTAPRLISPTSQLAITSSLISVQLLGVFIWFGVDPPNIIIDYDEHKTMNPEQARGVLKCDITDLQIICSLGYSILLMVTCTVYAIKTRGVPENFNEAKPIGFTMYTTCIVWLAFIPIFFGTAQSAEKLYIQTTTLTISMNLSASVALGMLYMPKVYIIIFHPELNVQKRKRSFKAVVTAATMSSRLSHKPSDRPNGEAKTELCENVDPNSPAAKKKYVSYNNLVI

[8] = target: Metabotropic glutamate receptor 7 (Homo sapiens) (UniProt Q14831); assay: Antagonist activity against human mGluR7a assessed as effect on cAMP production in RGT cells upto 100 uM; format: functional, cell-based; in short: as §1
[9] = system: Rattus norvegicus; assay: Plasma concentration in Fischer 344 rat at 10 mg/kg, po after 0.5 hrs; format: ADME, organism-based; parameters: dose 10 mg/kg, route oral; settings: in vivo
In short: (§2)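 Plasma levels in fasted male Fischer 344 rats after a 10 mg/kg oral dose in pH 7 water (NaOH), quantified by positive-ion electrospray LC/MS/MS. Main protocol sampled at 0.08/0.25–24 h, n=3 rats per time point. A variant oral-only arm used n=6 rats with samples at 0.5, 1, 2, 3, 4 and 6 h.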

[10] = system: Rattus norvegicus; assay: Reduction of PCP-induced ambulations in Sprague-Dawley rat at 10 mg/kg, po; format: functional; parameters: scale not given: the % may be the effect or the level left
In short: (§3)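 Male Sprague-Dawley rats (225-274 g) fasted 12-18 h and habituated 30 min to the test cage. Test drug or vehicle was given orally 2 h before PCP (5 mg/kg s.c.) or 0.9% NaCl. Horizontal photobeam breaks were counted over 60 min, n=8-13 per group.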

[11] = target: T1, Metabotropic glutamate receptor 2 (Homo sapiens, UniProt Q14416); assay: Agonist activity at human mGluR2 assessed as effect on cAMP production in RGT cells; format: functional, cell-based
T1 sequence (Q14416 whole entry): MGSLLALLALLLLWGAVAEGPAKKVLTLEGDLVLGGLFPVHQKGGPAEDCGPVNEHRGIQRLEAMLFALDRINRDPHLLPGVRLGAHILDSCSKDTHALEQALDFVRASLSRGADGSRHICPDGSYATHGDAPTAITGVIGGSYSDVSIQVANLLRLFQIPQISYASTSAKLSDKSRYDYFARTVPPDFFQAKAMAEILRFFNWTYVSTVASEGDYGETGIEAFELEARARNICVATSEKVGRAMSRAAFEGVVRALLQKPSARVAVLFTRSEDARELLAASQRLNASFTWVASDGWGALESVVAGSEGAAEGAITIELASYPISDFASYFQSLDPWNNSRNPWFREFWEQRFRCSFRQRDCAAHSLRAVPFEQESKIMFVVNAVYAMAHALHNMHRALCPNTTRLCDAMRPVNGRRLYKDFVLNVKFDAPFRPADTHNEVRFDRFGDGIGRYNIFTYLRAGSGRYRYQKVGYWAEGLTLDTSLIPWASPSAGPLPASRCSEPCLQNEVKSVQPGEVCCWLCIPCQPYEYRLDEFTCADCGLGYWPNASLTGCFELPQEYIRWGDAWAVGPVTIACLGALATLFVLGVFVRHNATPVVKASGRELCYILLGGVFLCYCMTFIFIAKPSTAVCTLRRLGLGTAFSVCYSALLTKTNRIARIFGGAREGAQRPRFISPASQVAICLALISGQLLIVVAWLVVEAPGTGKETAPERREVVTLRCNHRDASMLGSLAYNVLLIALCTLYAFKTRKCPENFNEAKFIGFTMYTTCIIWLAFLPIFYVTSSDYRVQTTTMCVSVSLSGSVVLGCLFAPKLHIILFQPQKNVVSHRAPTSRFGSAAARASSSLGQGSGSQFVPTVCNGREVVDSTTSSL
In short: (§4)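 cAMP second-messenger responses measured in RGT cells. These are non-neuronal AV12-664 cells coexpressing the glutamate transporter GLAST, to minimize glutamate activity, plus the recombinant human receptor (mGlu2, mGlu3 or mGlu8). Agonist EC50 determined.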

[12] = Plasma concentration in Fischer 344 rat at 10 mg/kg, po after 8 hrs; format: ADME, organism-based; parameters: dose 10 mg/kg, route oral; in short: as §2
[13] = system: Rattus norvegicus; assay: Inhibition of PCP-induced ambulations in Sprague-Dawley rat after oral administration; format: functional; in short: as §3
[14] = Oral bioavailability in Fischer 344 rat at 10 mg/kg, po; format: ADME, organism-based; settings: in vivo
In short: (§5)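 Male Fischer 344 rats fasted overnight, food returned 4 h post dose, water ad libitum. Doses were in water brought to pH 7 with NaOH, given i.v. (2.5 or 10 mg/kg) or p.o. (10 mg/kg). Nine rats per dose group, three per time point, with blood taken over 0.08–24 h. Plasma measured by LC/MS/MS.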

[15] = system: Rattus norvegicus; assay: Plasma concentration in Fischer 344 rat at 10 mg/kg, po after 2 hrs; format: ADME, organism-based; parameters: dose 10 mg/kg, route oral; settings: in vivo; in short: as §2
[16] = system: Rattus norvegicus; assay: Plasma concentration in Fischer 344 rat at 10 mg/kg, po after 4 hrs; format: ADME, organism-based; parameters: dose 10 mg/kg, route oral; settings: in vivo; in short: as §2
[17] = system: Rattus norvegicus; assay: Cmax in Fischer 344 rat at 10 mg/kg, iv; format: ADME, organism-based; parameters: dose 10 mg/kg, route intravenous; settings: in vivo; in short: as §5
[18] = Plasma concentration in Fischer 344 rat at 10 mg/kg, po after 16 hrs; format: ADME, organism-based; parameters: dose 10 mg/kg, route oral; in short: as §2
[19] = Plasma concentration in rat at 10 mg/kg, po after 24 hrs; format: ADME, organism-based; parameters: dose 10 mg/kg, route oral; in short: as §2
[20] = Tmax in Fischer 344 rat at 10 mg/kg, iv; format: ADME, organism-based; parameters: dose 10 mg/kg, route intravenous; settings: in vivo; in short: as §5
[21] = Tmax in Fischer 344 rat at 10 mg/kg, po; format: ADME, organism-based; parameters: dose 10 mg/kg, route oral; settings: Fischer 344, rat, in vivo; in short: as §5
[22] = system: Rattus norvegicus; assay: Plasma concentration in Fischer 344 rat at 10 mg/kg, po after 1 hrs; format: ADME, organism-based; parameters: dose 10 mg/kg, route oral; settings: in vivo; in short: as §2
[23] = system: Rattus norvegicus; assay: (§6) AUC (0-24h) in Fischer 344 rat at 10 mg/kg, po; format: ADME, organism-based, Plasma; parameters: time < 24 hr, dose 10 mg/kg, route oral; settings: rat, in vivo, 24 h; in short: as §5
[24] = system: Rattus norvegicus; assay: Reduction of PCP-induced ambulations in Sprague-Dawley rat at 3 mg/kg, po; format: functional; parameters: scale not given: the % may be the effect or the level left; in short: as §3
[25] = system: Rattus norvegicus; assay: Cmax in Fischer 344 rat at 10 mg/kg, po; format: ADME, organism-based; parameters: dose 10 mg/kg, route oral; settings: in vivo; in short: as §5
[26] = target: T2, Metabotropic glutamate receptor 3 (Homo sapiens, UniProt Q14832); assay: Agonist activity at human mGluR3 assessed as effect on cAMP production in RGT cells; format: functional, cell-based; in short: as §4
T2 sequence (Q14832 whole entry): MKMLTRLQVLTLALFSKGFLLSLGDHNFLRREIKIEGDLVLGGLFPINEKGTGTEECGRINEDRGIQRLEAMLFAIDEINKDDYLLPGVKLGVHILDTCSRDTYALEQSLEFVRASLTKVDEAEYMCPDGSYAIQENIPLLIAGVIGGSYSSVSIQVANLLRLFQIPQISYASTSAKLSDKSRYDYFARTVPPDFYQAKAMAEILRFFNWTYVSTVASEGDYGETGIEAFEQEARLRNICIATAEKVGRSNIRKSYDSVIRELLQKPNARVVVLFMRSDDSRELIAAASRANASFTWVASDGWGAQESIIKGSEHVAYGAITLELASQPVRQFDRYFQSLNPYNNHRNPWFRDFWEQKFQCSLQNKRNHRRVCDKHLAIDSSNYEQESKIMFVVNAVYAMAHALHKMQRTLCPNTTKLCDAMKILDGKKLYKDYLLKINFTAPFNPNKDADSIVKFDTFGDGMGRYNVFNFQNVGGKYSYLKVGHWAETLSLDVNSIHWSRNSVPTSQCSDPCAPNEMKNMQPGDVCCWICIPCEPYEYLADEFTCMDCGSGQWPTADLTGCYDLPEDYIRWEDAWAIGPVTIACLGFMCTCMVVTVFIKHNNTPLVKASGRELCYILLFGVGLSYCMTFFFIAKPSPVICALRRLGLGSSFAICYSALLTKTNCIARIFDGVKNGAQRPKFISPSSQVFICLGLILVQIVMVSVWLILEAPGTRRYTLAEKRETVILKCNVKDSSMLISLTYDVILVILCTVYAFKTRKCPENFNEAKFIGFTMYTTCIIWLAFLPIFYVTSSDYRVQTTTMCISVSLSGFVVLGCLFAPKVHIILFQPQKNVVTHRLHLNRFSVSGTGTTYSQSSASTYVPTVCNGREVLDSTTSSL

[27] = system: Rattus norvegicus; assay: Plasma concentration in Fischer 344 rat at 10 mg/kg, po after 6 hrs; format: ADME, organism-based; parameters: dose 10 mg/kg, route oral; settings: in vivo; in short: as §2
[28] = target: T2, Metabotropic glutamate receptor 3; assay: Displacement of [3H]LY341495 from human recombinant mGluR3 in RGT cells; format: cell-based
In short: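 Radioligand binding on membranes carrying recombinant human mGlu2 or mGlu3, displacing the antagonist [3H]LY341495. Ki was calculated from IC50 by the Cheng-Prusoff equation. Values are the mean of at least three separate experiments.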

[29] = AUC (0-24h) in Fischer 344 rat at 10 mg/kg, iv; format: ADME, organism-based; parameters: time < 24 hr, dose 10 mg/kg, route intravenous; settings: plasma; in short: as §5
[30] = target: Metabotropic glutamate receptor 8 (Homo sapiens, UniProt O00222); assay: Agonist activity at human mGluR8 assessed as effect on cAMP production in RGT cells; format: functional, cell-based; in short: as §4
Metabotropic glutamate receptor 8, sequence (O00222 whole entry): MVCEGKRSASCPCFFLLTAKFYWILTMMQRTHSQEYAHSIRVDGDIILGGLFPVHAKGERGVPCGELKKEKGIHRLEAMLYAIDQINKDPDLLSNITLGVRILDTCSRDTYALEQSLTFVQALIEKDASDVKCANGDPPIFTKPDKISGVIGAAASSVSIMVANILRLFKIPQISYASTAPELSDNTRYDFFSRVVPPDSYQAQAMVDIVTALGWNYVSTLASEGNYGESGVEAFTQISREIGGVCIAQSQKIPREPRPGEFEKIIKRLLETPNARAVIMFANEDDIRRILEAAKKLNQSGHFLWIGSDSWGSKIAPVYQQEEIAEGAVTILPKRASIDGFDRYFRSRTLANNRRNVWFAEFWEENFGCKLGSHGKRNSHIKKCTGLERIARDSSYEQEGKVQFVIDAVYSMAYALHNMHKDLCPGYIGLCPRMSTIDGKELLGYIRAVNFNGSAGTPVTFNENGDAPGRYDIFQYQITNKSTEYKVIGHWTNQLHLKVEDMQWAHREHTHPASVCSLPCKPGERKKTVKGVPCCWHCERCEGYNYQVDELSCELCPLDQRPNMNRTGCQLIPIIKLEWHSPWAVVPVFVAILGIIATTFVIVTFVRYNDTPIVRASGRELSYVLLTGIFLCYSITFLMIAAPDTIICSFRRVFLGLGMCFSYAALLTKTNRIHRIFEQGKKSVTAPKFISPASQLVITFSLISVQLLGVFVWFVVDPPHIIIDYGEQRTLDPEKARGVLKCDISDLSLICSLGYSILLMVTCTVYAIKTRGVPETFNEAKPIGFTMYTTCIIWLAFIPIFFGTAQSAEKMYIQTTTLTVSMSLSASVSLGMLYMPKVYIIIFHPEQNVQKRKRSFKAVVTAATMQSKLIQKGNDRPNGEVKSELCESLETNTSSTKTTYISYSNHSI

[31] = system: Rattus norvegicus; assay: Plasma concentration in Fischer 344 rat at 10 mg/kg, po after 3 hrs; format: ADME, organism-based; parameters: dose 10 mg/kg, route oral; settings: in vivo; in short: as §2
[32] = system: Rattus norvegicus; assay: Cmax in Fischer 344 rat at 2.5 mg/kg, iv; format: ADME, organism-based; parameters: dose 2.5 mg/kg, route intravenous; settings: in vivo; in short: as §5
[33] = Plasma concentration in Fischer 344 rat after 8 hrs; format: ADME, organism-based; in short: as §2
[34] = AUC (0-24h) in Fischer 344 rat at 2.5 mg/kg, iv; format: ADME, organism-based; parameters: time < 24 hr, dose 2.5 mg/kg, route intravenous; settings: plasma; in short: as §5
[35] = system: Rattus norvegicus; assay: AUC (0-24h) in Fischer 344 rat at 10 mg/kg, po; settings: in vivo
[36] = Plasma concentration in Fischer 344 rat after 1 hr; format: ADME, organism-based; in short: as §2
[37] = Plasma concentration in Fischer 344 rat after 3 hrs; format: ADME, organism-based; in short: as §2
[38] = as §6; format: ADME, organism-based, Plasma; parameters: time < 24 hr, dose 10 mg/kg, route oral; settings: Fischer 344, rat, plasma; in short: as §5
[39] = Tmax in Fischer 344 rat at 2.5 mg/kg, iv; format: ADME, organism-based; parameters: dose 2.5 mg/kg, route intravenous; settings: in vivo; in short: as §5
[40] = target: T1, Metabotropic glutamate receptor 2; assay: Displacement of [3H]LY341495 from human recombinant mGluR2 in RGT cells; format: cell-based

N[C@@]1(C(=O)O)CS[C@H]2[C@H](C(=O)O)[C@H]21
Activity [1]: inactive
Activity [2]: inactive
Activity [3]: inactive
Activity [4]: inactive
Activity [5]: inactive
Activity [6]: inactive
Activity [7]: inactive
Activity [8]: inactive

N[C@@]1(C(=O)O)C[S+]([O-])[C@H]2[C@H](C(=O)O)[C@H]21 (stereo in doubt; (+)-11)
Cp [9]: 7495 ng/mL
Activity [10]: 98%
EC50 [11]: 0.089 nM
concentration at 8 h [12]: 202 ng/mL
ED50 [13]: 2.3 mg/kg
bioavailability [14]: 100%
Cp [15]: 2895 ng/mL
Cp [16]: 726 ng/mL
Cmax [17]: 29000 ng/mL
concentration at 16 h [18]: 34 ng/mL
concentration at 24 h [19]: 3 ng/mL
Tmax [20]: 0 h
Tmax [21]: 30 min
Cp [22]: 3244 ng/mL
AUC [23]: 13000 ng·h/mL
Activity [24]: 98%
Cmax [25]: 7500 ng/mL
EC50 [26]: 1.4 nM
Cp [27]: 311 ng/mL
Ki [28]: 0.17 nM
AUC(0-t) at 24 h [29]: 13000 ng·h/mL
EC50 [30]: 3070 nM
Cp [31]: 699 ng/mL

N[C@@]1(C(=O)O)CS(=O)(=O)[C@H]2[C@H](C(=O)O)[C@H]21 [LY404039]
Activity [10]: 91%
Activity [1]: inactive
Activity [2]: inactive
EC50 [11]: 23.4 nM
Activity [3]: inactive
Cmax [32]: 7500 ng/mL
concentration at 8 h [33]: < 10 ng/mL
ED50 [13]: 2.5 mg/kg
AUC(0-t) at 24 h [34]: 2900 ng·h/mL
bioavailability [14]: 63%
Activity [4]: inactive
Activity [5]: inactive
AUC [35]: 7.2 µg/mL
concentration at 1 h [36]: 4000 ng/mL
Activity [6]: inactive
Activity [7]: inactive
Tmax [21]: 60 min
concentration at 3 h [37]: > 500 ng/mL
AUC(0-t) at 24 h [38]: 7200 ng·h/mL
Activity [24]: 91%
Activity [8]: inactive
Cmax [25]: 4000 ng/mL
EC50 [26]: 48 nM
Ki [28]: 92 nM
EC50 [30]: 47800 nM
Tmax [39]: 0 h

N[C@@]1(C(=O)O)C[S+]([O-])[C@H]2[C@H](C(=O)O)[C@H]21 (stereo in doubt; (-)-11)
Activity [2]: inactive
Activity [3]: inactive
Activity [5]: inactive
Activity [8]: inactive

N[C@@]1(C(=O)O)C[S+]([O-])[C@H]2[C@H](C(=O)O)[C@H]21 (stereo in doubt; (-)-10)
EC50 [11]: 18.1 nM
Ki [40]: 508 nM
EC50 [26]: 210 nM
Ki [28]: 447 nM
EC50 [30]: > 100000 nM
